Article PMC5074691 (Cell reports, 2016)

Tests used:
[1] = system: reconstituted nucleosome core particles (NCPs); experiment: EMSA with nucleosome core particles; assay type: binding; details: 1 to 20 molar excess protein; NCPs (3 pM); 20 mM Tris-HCl pH 7.5, 150 mM NaCl, 2 mM DTT; 1 h, room temperature
Outline: (§1)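 MORC3 His-ATPase (aa 1–392, E. coli-expressed, Ni-NTA purified) is titrated onto the nucleic acid substrate; for 601 DNA, His-ATPase-CW (aa 1–455) is also tested. Mixtures run on 5% polyacrylamide gels in 0.2x TB at 150 V for 1 h on ice, then are stained with ethidium bromide and imaged.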

[2] = system: MORC3-CW E453A; experiment: 1H,15N TROSY/HSQC NMR titration and competition on MORC3-CW E453A; assay type: binding, human
[3] = system: Widom 601 DNA; experiment: EMSA with Widom 601 DNA; assay type: binding; details: 1 to 20 molar excess protein; 601 DNA (3 pM); 20 mM Tris-HCl pH 7.5, 150 mM NaCl, 2 mM DTT; 1 h, room temperature
Outline: as §1

[4] = system: MORC3 His-ATPase-CW; experiment: ATPase assay; assay type: biochemical, human; details: with DNA
Outline: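 Human MORC3 His-ATPase-CW (aa 1–455), expressed in E. coli Rosetta2(DE3) pLysS, Ni-NTA purified in HEPES buffers, used at 1.5–3.0 μM. Run 20 min at 22 °C or 30 min at 30 °C, read at A360. SD from ≥3 experiments (two at 30 °C).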

Row | Molecule | NCP binding by EMSA [1] | chemical shift perturbation / complex formation in TROSY ([2]; 10 mM HEPES pH 7.4, 100 mM NaCl, 1 mM TCEP, 7% D2O, 298K) | displacement of H3K4me0 from CW E453A:H3K4me0 complex ([2]; His-ATPase titrated into CW E453A:H3K4me0 (1:4), 10 mM HEPES pH 7.4) | DNA binding by EMSA [3] | effect of linked CW on rate of hydrolysis in the presence of DNA [4]
1 | His-ATPase: His-tagged isolated ATPase domain of MORC3 (aa 1-392) (protein, left off: His tag, end not stated, kept) MAAQPPRGIRLSALCPKFLHTNSTSHTWPFSAVAELIDNAYDPDVNAKQIWIDKTVINDHICLTFTDNGNGMTSDKLHKMLSFGFSDKVTMNGHVPVGLYGNGFKSGSMRLGKDAIVFTKNGESMSVGLLSQTYLEVIKAEHVVVPIVAFNKHRQMINLAESKASLAAILEHSLFSTEQKLLAELDAIIGKKGTRIIIWNLRSYKNATEFDFEKDKYDIRIPEDLDEITGKKGYKKQERMDQIAPESDYSLRAYCSILYLKPRMQIILRGQKVKTQLVSKSLAYIERDVYRPKFLSKTVRITFGFNCRNKDHYGIMMYHRNRLIKAYEKVGCQLRANNMGVGVVGIIECNFLKPTHNKQDFDYTNEYRLTITALGEKLNDYWNEMKVKKNTE | resulted in a shift of the DNA and/or NCP bands | Substantial chemical shift perturbations | could not efficiently displace H3K4me0 | resulted in a shift of the DNA and/or NCP bands | –
2 | His-ATPase-CW: MORC3 construct harboring linked ATPase and CW domains (aa 1-455), His-tagged (protein, left off: His tag, end not stated, kept) MAAQPPRGIRLSALCPKFLHTNSTSHTWPFSAVAELIDNAYDPDVNAKQIWIDKTVINDHICLTFTDNGNGMTSDKLHKMLSFGFSDKVTMNGHVPVGLYGNGFKSGSMRLGKDAIVFTKNGESMSVGLLSQTYLEVIKAEHVVVPIVAFNKHRQMINLAESKASLAAILEHSLFSTEQKLLAELDAIIGKKGTRIIIWNLRSYKNATEFDFEKDKYDIRIPEDLDEITGKKGYKKQERMDQIAPESDYSLRAYCSILYLKPRMQIILRGQKVKTQLVSKSLAYIERDVYRPKFLSKTVRITFGFNCRNKDHYGIMMYHRNRLIKAYEKVGCQLRANNMGVGVVGIIECNFLKPTHNKQDFDYTNEYRLTITALGEKLNDYWNEMKVKKNTEYPLNLPVEDIQKRPDQTWVQCDACLKWRKLPDGMDQLPEKWYCSNNPDPQFRNCEVPEEPEDE | – | – | – | impaired | considerably decreased the rate of hydrolysis in the presence of DNA
